Changes are numbered by the printed parent chain. Numbers in names are those of the source.
B1: smAKAP-S66D: recombinant smAKAP with Ser66 mutated to an aspartic acid (protein, UniProt Q9BSF0 2-95, looked up, variant S66D)
Small membrane A-kinase …: GCMKSKQTFPFPTIYEGEKQHESEEPFMPEERCLPRMASPVNVKEEVKEPPGTNTVILEYAHRLDQDILCDALQQWACNNIKYHDIPYIESEGP
B2: smAKAP-S66D-GFP: phosphomimetic mutant GFP fusion (protein, UniProt Q9BSF0 2-95, looked up, variant S66D)
Small membrane A-kinase …: B1 Small membrane A-kinase …
modifications: GFP fusion
B3: smAKAP-S66E-GFP: phosphomimetic mutant GFP fusion (protein, UniProt Q9BSF0 2-95, looked up, variant S66E)
Small membrane A-kinase …: B1 Small membrane A-kinase … with D65E
modifications: GFP fusion

Key:
[1] = test system: PKA-Cα; test: 32P phosphorylation; assay type: biochemical; details: PKA-Cα 20 nM, pH 7.5; n = 3
How it was run: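 Substrate was His-tagged human smAKAP (wild type, or S66D with PKA-Cα) at 10 μM. It was incubated with 20 nM recombinant kinase in 50 mM MOPS pH 7.5 containing 10 mM MgCl2, 200 μM ATP and [32P]ATP. Aliquots were quenched in 30% acetic acid at 0, 5, 10 and 15 min. Results are means ± SD of 3 independent experiments.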

[2] = test system: PKA-RIβ; test: Confocal colocalization with PKA-RIβ-mKO2 in HeLa cells; assay type: cell-based; details: for localization of PKA-RIβ on co-transfection: phosphomimetic mutant + PKA-RIβ-mKO2
How it was run: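 HeLa cells co-expressed GFP-tagged smAKAP (wild type, S66E or S66D) with mKO2-tagged PKA-RIα or RIβ. Cells were washed in ice-cold PBS, fixed in ice-cold 4% formaldehyde in PBS, washed twice and imaged by confocal microscopy through a 63× oil objective. Stimulated cells received calyculin A plus 8-CPT-cAMP and were imaged live.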

[3] = test system: PKA-RIα; test: Confocal colocalization with PKA-RIα in HeLa cells; assay type: cell-based; details: phosphomimetic mutant + PKA-RIα-mKO2

phosphorylation by PKA [1]	Molecule	localization of PKA-RIβ on co-transfection [2]	localization of PKA-RIα on co-transfection [3]	colocalization with PKA-RIβ-mKO2 ([2]; transfected, confocal, unstimulated)
no detectable levels of phosphorylation	B1			
	B2	predominantly resided in the cytoplasm	predominantly resided in the cytoplasm	
	B3	predominantly resided in the cytoplasm	predominantly resided in the cytoplasm	no colocalization occurs

— paper PMC4980077 (The FEBS journal, 2016)
